Hits are enriched below; roughly 4.2% of the tested compounds scored in any of these assays.
Autophagy mod = autophagy modulation, high-content screen | MEF GFP-LC3 puncta imaging; test concentration mostly 10 µM | AID 463193 | calls only at 10 µM (by protocol) | hit rate 0.98% among 190,000;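 active = percentage of spot-positive cells more than 3 SD above its plate mean, without a fluorescence outlier flag or 80% toxicity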;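 also: spot-positive cell cutoff set from DMSO-treated cells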
SKKanGAS inh = SKKanGAS growth inhibition; S. pyogenes SKKanGAS, kanamycin growth, BacTiter-Glo, 6 h; inhibition, % at 7.5 µM; hit rate 1.3% among 300,000;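 active = mean replicate score, as percent of positive control median, at least 50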;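 also: strain carries kanamycin resistance gene driven by streptokinase promoter and grows in 40 µg/ml kanamycin; loss of luminescence reflects streptokinase promoter inhibition or plain growth inhibition; 0% = median of DMSO wells and 100% = positive control at its reference dose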
KCC2 mod = KCC2 (human) Cl- transport modulation; Q9H2X9; KCC2 cells, thallium flux FluoZin-2 fluorescence; B-score of Tl+ flux slope (higher = more flux/activation; lower = inhibition) at 10 µM; hit rate 2.2% among 190,000;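 active = thallium flux slope and its plate-corrected score both differing from the plate sample mean at a set confidence after two filtering rounds, in either direction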;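 also: slope of fluorescence scaled to starting intensity during 10 to 20 s after thallium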
Rad51 HR inh = blocks human Rad51 in homologous recombination | AID 1385 | Q06609 | hit rate 0.085% among 200,000 | hRad51 DNA strand exchange, fluorescence dequenching | inhibition, % at 10 µM;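 active = inhibition above 40% at the single screening dose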;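 also: 0% = DMSO control wells and 100% = blanks with heterologous ssDNA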
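material = hRad51 filaments on single-stranded DNA | timing = filaments 15 min 37 °C, then compound 30 min | signal = FRET fluorescence dequenching, excitation 485 nm, emission 520 nm | benchmarks = control wells and blank wells on each plate | evaluation = percent inhibition relative to plate controls and blanks | compound = 10 µM final, single point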
Ins promoter up = MIN6 insulin promoter up-regulation; hit rate 0.3% among 190,000; z-score at 5 µM; MIN6 insulin promoter-GFP reporter, high-content imaging; active compounds read high;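 active = z-score above 3 at 5 µM with at least 500 cells counted in the well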
WT yeast gro inh = growth inhibition of WT yeast, mitochondrial fusion screen | mitochondrial fusion phenotypic screen, WT strain | inhibition, % at 10 µM | hit rate 2.1% among 190,000 | AID 1362; in the data active = inhibition above about 58%; tested in S. cerevisiae
An asterisk follows results filed as active; i = inactive; ? = inconclusive; / = no result given; + = active, no number.

SMILES	Autophagy mod	SKKanGAS inh	KCC2 mod	Rad51 HR inh	Ins promoter up	WT yeast gro inh
COc1ccc(C(=O)c2sc3nc(-c4ccc(OC)cc4)ccc3c2N)cc1	+	-13	0.63	-76	0.68	-13
COc1ccccc1/C=N/NC(=O)CC(=O)NCCc1ccccc1	/	-2	/	/	/	/
CC1CCN(c2nc(CN3CCCCC3)nc3scc(-c4ccccc4)c23)CC1	i	?	1.3	-2	-0.81	68*
Cc1ccccc1C(=O)NC(=S)Nc1ccc(N2CCOCC2)cc1	i	-4	0.11	13	-0.39	6
S=c1[nH]c(-c2ccccc2)cn1/N=C/c1cccnc1	/	-7	1.7	17	0.53	/
COCCN1C(=O)/C(=C/c2ccc(N3CCCC3)cc2)SC1=S	+	/	-0.96	i	/	8
COc1ccccc1C1=NN(C(=O)c2ccccc2)C(c2ccc(Br)cc2)C1 (centres undefined)	/	36	/	/	/	/
COc1ccccc1NC(=O)N1CCC(NC(=O)C(Cc2ccccc2F)NC(C)=O)CC1 (centres undefined)	/	-1	/	/	/	/
CSC(=S)N/N=C(\C)c1ccccc1	i	-10	143*	18	-0.34	65*
Oc1c(Br)cc(Br)cc1/C=N/c1nc2c(s1)CCCC2	i	51*	/	-2	/	10
N=c1c2c(n(Cc3ccc([N+](=O)[O-])cc3)c3c1CCC3)CCCC2	+	14	-0.14	22	-3.5	67*
COc1ccccc1CN(C)CC(=O)Nc1cccc2ccccc12	/	-4	/	/	/	/
CC/C(=N\NC(=O)c1ccncc1)C12CC3CC(CC(C3)C1)C2	i	0	0.97	-3	/	-10
Nc1nc2ccccc2[nH]1	/	-2	/	/	/	/
CC(C)(CO)CNC(=O)CCc1nnc(-c2ccc(-c3ccccc3)cc2)o1	/	-1	/	/	/	/
COc1ccc(-c2cc(C(F)F)n3ncc(C(=O)Nc4ccc(C(=O)N5CCOCC5)cc4)c3n2)cc1	+	33	-1.7	/	-0.87	0
CN(Cc1cccnc1)C(=O)CNC(=O)c1ccc(Cl)cc1Cl	i	-15	0.7	12	0.32	-1
COc1cccc(NC(=O)CCC2CCN(C(=O)c3cncs3)CC2)c1	/	-2	/	/	/	/
COc1ccccc1-n1c(=O)oc2ccc(Cl)cc2c1=O	i	/	0.23	1	/	76*
Cc1nnc(SCCOc2ccccc2)s1	i	-6	0.57	1	-0.37	1
CC[C@@H](C(=O)[C@@H](C)[C@@H](O)[C@H](C)CCc1ccc(C)c(O)c1C(=O)O)[C@H]1O[C@](CC)([C@H]2CC[C@](O)(CC)[C@H](C)O2)C[C@@H]1C	/	108*	/	/	/	/
COc1cc(-c2ccc(NC(=O)NC3CC3)c(OC)c2)ccc1NC(=O)NC1CC1	/	55*	0.26	14	-0.17	/
N#C/C(=C(\O)c1cc(Cl)sc1Cl)c1nc2ccccc2[nH]1	/	-6	/	/	/	/
Cc1nn2c(N3CCN(c4ccccn4)CC3)cc(C(C)C)nc2c1-c1ccccc1	i	34	/	4	-1.2	97*
COc1ccc2[nH]c(=O)c(CN(CC3CCCO3)C(=O)Nc3ccccc3OC)cc2c1 (centres undefined)	i	2	0.023	6	-1	11
SMILES	Autophagy mod	SKKanGAS inh	KCC2 mod	Rad51 HR inh	Ins promoter up	WT yeast gro inh
O=C(Nc1cccc2ncccc12)c1ccco1	/	0	/	/	/	/
O=C(NCc1ccc2[nH]c3c(c2c1)CCCC3)c1ccc(S(=O)(=O)N2CCCCC2)cc1	i	11	-0.63	2	0.1	2
CCN(CC)CCNC(=O)c1ccc(NC(=O)c2cn(-c3ccccc3)nc2-c2cccs2)cc1	+	-4	-0.19	2	0.79	3
CC(C)n1c(-c2ccc(C(C)(C)C)cc2)n[nH]c1=S	i	7	37*	-2	-0.29	10
COCCn1ccc2c(OCC(=O)NCc3ccc(C)cc3)cccc2c1=O	/	-9	/	/	/	/
COc1ccc(C2=NOC(C(=O)NCc3cccs3)C2)cc1 (centres undefined)	+	-7	0.08	-3	-1.1	16
Cc1oc2cc3oc(=O)c(CCC(=O)N4C[C@H]5C[C@@H](C4)c4cccc(=O)n4C5)c(C)c3cc2c1C	/	7	/	/	/	/
COc1ccc(NC(=S)NCCC(c2ccccc2)c2ccccc2)c(OC)c1	i	18	/	0	0.45	65*
O=C(NC(=S)N1CCN(Cc2ccccc2)CC1)c1cccnc1	i	2	-0.23	-13	0.42	16
Cc1cccc2sc(NNC(=O)c3cc(-c4cccs4)nc4ccccc34)nc12	i	88*	-0.017	/	-0.62	59*
COc1cc(CNCc2ccccn2)ccc1OCc1c(Cl)cccc1Cl	i	-9	/	3	?	1
OCCCNCc1ccc(N(c2ccccc2)c2ccccc2)cc1	/	1	/	/	/	/
NS(=O)(=O)c1ccc(NS(=O)(=O)c2ccc(NC(=O)C3CC3)cc2)cc1	/	-4	/	/	/	/
CCOC(=O)Nc1ccc(C(=O)/C=C/c2ccccc2)cc1	/	-12	0.37	8	0.19	/
CC(=O)Nc1ccc(S(=O)(=O)NC2CC(=O)N(c3ccc(C)c(C)c3)C2)cc1 (centres undefined)	/	-1	/	/	/	/
C=CCN1C(=O)C2(NNc3ccccc3O2)c2ccccc21 (centres undefined)	+	43	0.95	-40	0.54	13
CCn1nc(C)c(CNC(=O)c2cc(COc3ccccc3SC)on2)c1C	/	1	/	/	/	/
Cc1cc(C)n(-c2nc(SCC(=O)O)c3c4c(sc3n2)COC(C)(C)C4)n1	/	70*	1.8	/	-0.45	/
CC(NCC(=O)NC(=O)NC1CCCC1)c1ccc(Cl)cc1Cl (centres undefined)	/	2	/	/	/	/
Cc1ccc(NC(=S)NNC(=S)Nc2cccc(C(F)(F)F)c2)cc1	/	88*	/	4	/	/
Cc1cccc(NC(=O)Nc2ccc(C#N)cc2)n1	i	-2	-1.3	2	3.4*	8
COc1ccc(CC(=O)N2CCN(c3ccccc3F)CC2)cc1OC	/	-2	/	/	/	/
CCCC1(CCC)NC(=O)N(CC(=O)Nc2cccc(OC)c2)C1=O	i	-3	-0.79	-20	-2.4	64*
Cc1ccc(Nc2nc(C)c3c(n2)CC(C)CC3=O)c(C)c1 (centres undefined)	/	8	-1.5	-22	-0.59	/
COc1ccc2cc3cc(C(=O)NCCN4CCN(Cc5ccccc5)CC4)oc3nc2c1	+	3	/	2	-0.49	-8
CCN(Cc1ccncc1)C(=O)CSc1ccc2ccccc2c1	i	8	-2.4	1	0.13	-11
Cc1sc2ccccc2[n+]1CC(=O)c1ccccc1	/	5	/	/	/	/
